# Source: ChEMBL document CHEMBL3400092 (2015)
# Calls of active or inactive are those of the source. The rule behind the calls is not given here.
# Tested on: CL1-5
# Assay: Reduction in total wild type EGFR levels in gefinitib-insensitive and 24 hrs serum starved human CL1-5 cells at 10 uM pre-incubated for 1 hr before EGF stimulation for 30 mins by Western blot method
# Type: functional
# Conditions: not given
# Summary of the method: (§1)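 Cells in RPMI-1640 with 10% FBS were plated at 1×10^6 per 10-cm dish, cultured overnight, then kept serum-free for 24 h. They were pre-treated with 10 μM compound for 1 h, serum-free, then stimulated with EGF 20 ng/mL (20 min in methods, 30 min in legend). Whole-cell lysates, 40 μg/lane, were run on 10% SDS-PAGE, blotted to PVDF, probed for pan-EGFR and pEGFR (Tyr1068), and detected by ECL.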
row,SMILES,inhibition
1,CCOC(=O)/C=C/C(C(=O)/C=C/c1ccc(OC)c(OC)c1)=C(O)\C=C\c1ccc(OC)c(OC)c1,inactive
2,COc1cc(/C=C/C(=O)/C=C(O)/C=C/c2ccc(OCC(=O)O)c(OC)c2)ccc1OCC(=O)O,inactive
3,COc1ccc(/C=C/C(=O)/C=C(O)/C=C/c2ccc(OC)c(OC)c2)cc1O,Active
4,CCOC(=O)CC/C(C(=O)/C=C/c1ccc(O)c(OC)c1)=C(O)\C=C\c1ccc(O)c(OC)c1,Active
5,COc1cc(/C=C/C(=O)/C(C(C)=O)=C(O)/C=C/c2ccc(O)c(OC)c2)ccc1O,Active
6,COc1cc(/C=C/C(=O)/C(CCC(=O)O)=C(O)/C=C/c2ccc(O)c(OC)c2)ccc1O,inactive
7,COc1cc(/C=C/C(O)=C/C(=O)/C=C/c2ccc(O)c(O)c2)ccc1O,inactive
8,COc1cc(OC)c(OC)cc1/C=C/C(=O)/C=C(O)/C=C/c1cc(OC)c(OC)cc1OC,Active
9,CCOC(=O)CC/C(C(=O)/C=C/c1ccc(O)c(OC)c1)=C(O)\C=C\c1ccc(O)c(O)c1,Active
10,COc1cc(F)c(/C=C/C(=O)/C=C(O)/C=C/c2cc(OC)c(OC)cc2F)cc1OC,Active
11,COc1cc(/C=C/C(=O)/C=C(O)/C=C/c2ccc(OCC(=O)Nc3ccccc3)c(OC)c2)ccc1OCC(=O)Nc1ccccc1,inactive
12,CCOC(=O)CC/C(C(=O)/C=C/c1cc(OC)c(O)c(OC)c1)=C(O)\C=C\c1cc(OC)c(O)c(OC)c1,inactive
13,CCOC(=O)CC/C(C(=O)/C=C/c1ccc(OCC(=O)OC)c(OC)c1)=C(O)\C=C\c1ccc(OCC(=O)OC)c(OC)c1,inactive
14,COc1cc(/C=C/C(=O)/C=C(O)/C=C/c2cc(O)c(OC)c(OC)c2)cc(O)c1OC,inactive
15,COc1ccc(/C=C/C(=O)/C=C(O)/C=C/c2ccc(OC)c(OC)c2OC)cc1OC,Active
16,COC(=O)COc1ccc(/C=C/C(=O)/C=C(O)/C=C/c2ccc(OCC(=O)OC)c(OC)c2)cc1OC,inactive
17,O=C(O)CC/C(C(=O)/C=C/c1ccc(O)c(O)c1)=C(O)\C=C\c1ccc(O)c(O)c1,inactive
18,CCOC(=O)/C=C/C(C(=O)/C=C/c1ccc(O)c(O)c1)=C(O)\C=C\c1ccc(O)c(OC)c1,inactive

# Tested on: NCI-H1975
# Assay: Reduction in total EGFR L858R and T790M mutant levels in gefinitib-resistant and 24 hrs serum starved human NCI-H1975 cells at 10 uM pre-incubated for 1 hr before EGF stimulation for 30 mins by Western blot method
# Type: functional, cell-based
# Conditions: not given
# Summary of the method: as §1
row,SMILES,inhibition
1,CCOC(=O)/C=C/C(C(=O)/C=C/c1ccc(OC)c(OC)c1)=C(O)\C=C\c1ccc(OC)c(OC)c1,inactive
2,COc1cc(/C=C/C(=O)/C=C(O)/C=C/c2ccc(OCC(=O)O)c(OC)c2)ccc1OCC(=O)O,inactive
3,COc1ccc(/C=C/C(=O)/C=C(O)/C=C/c2ccc(OC)c(OC)c2)cc1O,Active
4,CCOC(=O)CC/C(C(=O)/C=C/c1ccc(O)c(OC)c1)=C(O)\C=C\c1ccc(O)c(OC)c1,inactive
5,COc1cc(/C=C/C(=O)/C(C(C)=O)=C(O)/C=C/c2ccc(O)c(OC)c2)ccc1O,Active
6,COc1cc(/C=C/C(=O)/C(CCC(=O)O)=C(O)/C=C/c2ccc(O)c(OC)c2)ccc1O,inactive
7,COc1cc(/C=C/C(O)=C/C(=O)/C=C/c2ccc(O)c(O)c2)ccc1O,Active
8,COc1cc(OC)c(OC)cc1/C=C/C(=O)/C=C(O)/C=C/c1cc(OC)c(OC)cc1OC,Active
9,CCOC(=O)CC/C(C(=O)/C=C/c1ccc(O)c(OC)c1)=C(O)\C=C\c1ccc(O)c(O)c1,Active
10,COc1cc(F)c(/C=C/C(=O)/C=C(O)/C=C/c2cc(OC)c(OC)cc2F)cc1OC,Active
11,COc1cc(/C=C/C(=O)/C=C(O)/C=C/c2ccc(OCC(=O)Nc3ccccc3)c(OC)c2)ccc1OCC(=O)Nc1ccccc1,inactive
12,CCOC(=O)CC/C(C(=O)/C=C/c1cc(OC)c(O)c(OC)c1)=C(O)\C=C\c1cc(OC)c(O)c(OC)c1,inactive
13,CCOC(=O)CC/C(C(=O)/C=C/c1ccc(OCC(=O)OC)c(OC)c1)=C(O)\C=C\c1ccc(OCC(=O)OC)c(OC)c1,inactive
14,COc1cc(/C=C/C(=O)/C=C(O)/C=C/c2cc(O)c(OC)c(OC)c2)cc(O)c1OC,inactive
15,COc1ccc(/C=C/C(=O)/C=C(O)/C=C/c2ccc(OC)c(OC)c2OC)cc1OC,Active
16,COC(=O)COc1ccc(/C=C/C(=O)/C=C(O)/C=C/c2ccc(OCC(=O)OC)c(OC)c2)cc1OC,inactive
17,O=C(O)CC/C(C(=O)/C=C/c1ccc(O)c(O)c1)=C(O)\C=C\c1ccc(O)c(O)c1,inactive
18,CCOC(=O)/C=C/C(C(=O)/C=C/c1ccc(O)c(O)c1)=C(O)\C=C\c1ccc(O)c(OC)c1,inactive

# Tested on: IEC-18
# Assay: Cytoprotective activity against 40 uM gefitinib-induced cytotoxicity in rat IEC-18 cells assessed as restoration of cell viability at 5 uM incubated for 24 hrs by MTT assay
# Type: functional
# Conditions: not given
# Summary of the method: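 IEC-18 rat intestinal epithelial cells, kept in DMEM with 10% FBS, were seeded at 5×10^3 cells/well and co-treated with compound and gefitinib for 24 h. Stocks were in DMSO, with final DMSO below 0.1%. MTT (0.5 mg/mL) was added for 1.5 h, then DMSO, and absorbance was read at 570 nm. Viability was expressed as proliferative index (%) relative to untreated cells (100%). Triplicate; Student t-test.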
row,SMILES,Activity
1,COc1ccc(/C=C/C(=O)/C=C(O)/C=C/c2ccc(OC)c(OC)c2)cc1O,Active

# Target: Epidermal growth factor receptor (Homo sapiens) (UniProt P00533)
# Conditions: CL1-5, at 10 µM
# Epidermal growth factor receptor (Homo sapiens), sequence (P00533 whole entry): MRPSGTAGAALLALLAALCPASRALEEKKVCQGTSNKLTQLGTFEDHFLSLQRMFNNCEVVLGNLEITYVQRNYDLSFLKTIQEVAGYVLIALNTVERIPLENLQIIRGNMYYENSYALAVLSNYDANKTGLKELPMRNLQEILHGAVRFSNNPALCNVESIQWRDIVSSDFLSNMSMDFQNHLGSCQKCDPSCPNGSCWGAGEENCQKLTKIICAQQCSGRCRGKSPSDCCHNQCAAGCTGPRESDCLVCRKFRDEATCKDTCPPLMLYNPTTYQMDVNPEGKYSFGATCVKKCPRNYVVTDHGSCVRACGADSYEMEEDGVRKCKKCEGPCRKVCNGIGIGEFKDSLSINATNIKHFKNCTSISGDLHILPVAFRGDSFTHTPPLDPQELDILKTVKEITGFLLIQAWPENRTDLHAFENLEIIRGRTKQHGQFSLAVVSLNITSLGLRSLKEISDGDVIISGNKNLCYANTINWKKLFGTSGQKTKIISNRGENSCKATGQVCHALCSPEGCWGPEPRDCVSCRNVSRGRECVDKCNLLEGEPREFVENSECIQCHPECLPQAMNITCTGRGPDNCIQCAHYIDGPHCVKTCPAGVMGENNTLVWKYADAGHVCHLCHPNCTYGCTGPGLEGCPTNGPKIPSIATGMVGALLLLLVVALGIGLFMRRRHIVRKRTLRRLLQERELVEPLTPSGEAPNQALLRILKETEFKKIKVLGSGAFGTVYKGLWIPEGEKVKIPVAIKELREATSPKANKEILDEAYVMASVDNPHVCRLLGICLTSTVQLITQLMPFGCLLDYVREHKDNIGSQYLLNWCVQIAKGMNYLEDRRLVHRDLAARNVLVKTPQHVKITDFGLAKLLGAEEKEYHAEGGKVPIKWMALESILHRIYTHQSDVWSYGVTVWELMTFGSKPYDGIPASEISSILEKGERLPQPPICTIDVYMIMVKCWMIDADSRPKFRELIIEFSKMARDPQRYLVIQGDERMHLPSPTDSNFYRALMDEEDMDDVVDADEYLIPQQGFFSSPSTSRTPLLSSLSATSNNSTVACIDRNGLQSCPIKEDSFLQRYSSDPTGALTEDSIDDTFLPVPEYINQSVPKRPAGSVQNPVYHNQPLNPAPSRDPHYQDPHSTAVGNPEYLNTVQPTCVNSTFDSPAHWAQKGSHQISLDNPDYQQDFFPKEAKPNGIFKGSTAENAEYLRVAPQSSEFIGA
row,SMILES,inhibition
1,CCOC(=O)/C=C/C(C(=O)/C=C/c1ccc(OC)c(OC)c1)=C(O)\C=C\c1ccc(OC)c(OC)c1,inactive
2,COc1cc(/C=C/C(=O)/C=C(O)/C=C/c2ccc(OCC(=O)O)c(OC)c2)ccc1OCC(=O)O,inactive
3,COc1ccc(/C=C/C(=O)/C=C(O)/C=C/c2ccc(OC)c(OC)c2)cc1O,Active
4,CCOC(=O)CC/C(C(=O)/C=C/c1ccc(O)c(OC)c1)=C(O)\C=C\c1ccc(O)c(OC)c1,Active
5,COc1cc(/C=C/C(=O)/C(C(C)=O)=C(O)/C=C/c2ccc(O)c(OC)c2)ccc1O,Active
6,COc1cc(/C=C/C(=O)/C(CCC(=O)O)=C(O)/C=C/c2ccc(O)c(OC)c2)ccc1O,inactive
7,COc1cc(/C=C/C(O)=C/C(=O)/C=C/c2ccc(O)c(O)c2)ccc1O,inactive
8,COc1cc(OC)c(OC)cc1/C=C/C(=O)/C=C(O)/C=C/c1cc(OC)c(OC)cc1OC,Active
9,CCOC(=O)CC/C(C(=O)/C=C/c1ccc(O)c(OC)c1)=C(O)\C=C\c1ccc(O)c(O)c1,Active
10,COc1cc(F)c(/C=C/C(=O)/C=C(O)/C=C/c2cc(OC)c(OC)cc2F)cc1OC,Active
11,COc1cc(/C=C/C(=O)/C=C(O)/C=C/c2ccc(OCC(=O)Nc3ccccc3)c(OC)c2)ccc1OCC(=O)Nc1ccccc1,inactive
12,CCOC(=O)CC/C(C(=O)/C=C/c1cc(OC)c(O)c(OC)c1)=C(O)\C=C\c1cc(OC)c(O)c(OC)c1,inactive
13,CCOC(=O)CC/C(C(=O)/C=C/c1ccc(OCC(=O)OC)c(OC)c1)=C(O)\C=C\c1ccc(OCC(=O)OC)c(OC)c1,inactive
14,COc1cc(/C=C/C(=O)/C=C(O)/C=C/c2cc(O)c(OC)c(OC)c2)cc(O)c1OC,inactive
15,COc1ccc(/C=C/C(=O)/C=C(O)/C=C/c2ccc(OC)c(OC)c2OC)cc1OC,Active
16,COC(=O)COc1ccc(/C=C/C(=O)/C=C(O)/C=C/c2ccc(OCC(=O)OC)c(OC)c2)cc1OC,inactive
17,O=C(O)CC/C(C(=O)/C=C/c1ccc(O)c(O)c1)=C(O)\C=C\c1ccc(O)c(O)c1,inactive
18,CCOC(=O)/C=C/C(C(=O)/C=C/c1ccc(O)c(O)c1)=C(O)\C=C\c1ccc(O)c(OC)c1,inactive

# Tested on: Epidermal growth factor receptor (Homo sapiens), P00533 [L858R,T790M]
# Conditions: NCI-H1975, at 10 µM
# Epidermal growth factor receptor (Homo sapiens), P00533 [L858R,T790M], sequence (P00533 whole entry T790M/L858R, looked up): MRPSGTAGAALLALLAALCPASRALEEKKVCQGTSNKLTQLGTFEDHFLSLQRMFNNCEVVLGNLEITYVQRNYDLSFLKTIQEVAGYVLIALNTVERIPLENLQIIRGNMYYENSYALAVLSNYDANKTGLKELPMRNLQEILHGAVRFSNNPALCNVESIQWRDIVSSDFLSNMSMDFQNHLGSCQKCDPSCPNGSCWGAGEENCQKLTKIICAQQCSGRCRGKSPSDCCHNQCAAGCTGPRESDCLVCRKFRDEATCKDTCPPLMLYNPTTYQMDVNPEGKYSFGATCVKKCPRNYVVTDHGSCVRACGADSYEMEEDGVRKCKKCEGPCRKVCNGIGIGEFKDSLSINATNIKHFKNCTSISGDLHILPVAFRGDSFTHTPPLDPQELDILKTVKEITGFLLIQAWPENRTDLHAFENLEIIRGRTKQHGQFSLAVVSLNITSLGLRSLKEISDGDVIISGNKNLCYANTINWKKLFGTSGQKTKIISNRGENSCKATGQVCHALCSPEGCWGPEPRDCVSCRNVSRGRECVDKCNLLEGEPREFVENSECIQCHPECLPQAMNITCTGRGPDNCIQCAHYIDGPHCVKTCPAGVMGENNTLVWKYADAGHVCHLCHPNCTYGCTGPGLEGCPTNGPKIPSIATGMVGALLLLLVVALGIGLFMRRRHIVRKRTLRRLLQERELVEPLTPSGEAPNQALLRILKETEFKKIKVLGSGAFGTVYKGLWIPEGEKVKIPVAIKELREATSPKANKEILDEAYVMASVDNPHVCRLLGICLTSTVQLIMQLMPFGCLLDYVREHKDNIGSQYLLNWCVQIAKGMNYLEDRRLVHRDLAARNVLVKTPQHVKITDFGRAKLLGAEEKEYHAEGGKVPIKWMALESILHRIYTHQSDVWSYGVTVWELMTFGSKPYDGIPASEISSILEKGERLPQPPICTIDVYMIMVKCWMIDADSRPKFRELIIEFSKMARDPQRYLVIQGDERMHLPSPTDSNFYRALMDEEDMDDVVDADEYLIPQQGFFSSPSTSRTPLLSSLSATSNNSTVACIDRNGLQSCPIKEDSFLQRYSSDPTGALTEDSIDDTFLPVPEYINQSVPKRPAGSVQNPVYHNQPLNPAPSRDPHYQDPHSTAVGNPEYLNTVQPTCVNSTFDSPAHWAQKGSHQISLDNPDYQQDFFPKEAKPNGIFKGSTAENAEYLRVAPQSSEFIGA
row,SMILES,inhibition
1,CCOC(=O)/C=C/C(C(=O)/C=C/c1ccc(OC)c(OC)c1)=C(O)\C=C\c1ccc(OC)c(OC)c1,inactive
2,COc1cc(/C=C/C(=O)/C=C(O)/C=C/c2ccc(OCC(=O)O)c(OC)c2)ccc1OCC(=O)O,inactive
3,COc1ccc(/C=C/C(=O)/C=C(O)/C=C/c2ccc(OC)c(OC)c2)cc1O,Active
4,CCOC(=O)CC/C(C(=O)/C=C/c1ccc(O)c(OC)c1)=C(O)\C=C\c1ccc(O)c(OC)c1,inactive
5,COc1cc(/C=C/C(=O)/C(C(C)=O)=C(O)/C=C/c2ccc(O)c(OC)c2)ccc1O,Active
6,COc1cc(/C=C/C(=O)/C(CCC(=O)O)=C(O)/C=C/c2ccc(O)c(OC)c2)ccc1O,inactive
7,COc1cc(/C=C/C(O)=C/C(=O)/C=C/c2ccc(O)c(O)c2)ccc1O,Active
8,COc1cc(OC)c(OC)cc1/C=C/C(=O)/C=C(O)/C=C/c1cc(OC)c(OC)cc1OC,Active
9,CCOC(=O)CC/C(C(=O)/C=C/c1ccc(O)c(OC)c1)=C(O)\C=C\c1ccc(O)c(O)c1,Active
10,COc1cc(F)c(/C=C/C(=O)/C=C(O)/C=C/c2cc(OC)c(OC)cc2F)cc1OC,Active
11,COc1cc(/C=C/C(=O)/C=C(O)/C=C/c2ccc(OCC(=O)Nc3ccccc3)c(OC)c2)ccc1OCC(=O)Nc1ccccc1,inactive
12,CCOC(=O)CC/C(C(=O)/C=C/c1cc(OC)c(O)c(OC)c1)=C(O)\C=C\c1cc(OC)c(O)c(OC)c1,inactive
13,CCOC(=O)CC/C(C(=O)/C=C/c1ccc(OCC(=O)OC)c(OC)c1)=C(O)\C=C\c1ccc(OCC(=O)OC)c(OC)c1,inactive
14,COc1cc(/C=C/C(=O)/C=C(O)/C=C/c2cc(O)c(OC)c(OC)c2)cc(O)c1OC,inactive
15,COc1ccc(/C=C/C(=O)/C=C(O)/C=C/c2ccc(OC)c(OC)c2OC)cc1OC,Active
16,COC(=O)COc1ccc(/C=C/C(=O)/C=C(O)/C=C/c2ccc(OCC(=O)OC)c(OC)c2)cc1OC,inactive
17,O=C(O)CC/C(C(=O)/C=C/c1ccc(O)c(O)c1)=C(O)\C=C\c1ccc(O)c(O)c1,inactive
18,CCOC(=O)/C=C/C(C(=O)/C=C/c1ccc(O)c(O)c1)=C(O)\C=C\c1ccc(O)c(OC)c1,inactive
